Measured values taken from ChEMBL document CHEMBL1641437, “New furin inhibitors based on weakly basic amidinohydrazones” (Bioorg Med Chem Lett, 2011).

Columns and labels:
Plasminogen = Plasminogen (Homo sapiens, UniProt P00747); experiment: Inhibition of plasmin
Prothrombin = Prothrombin (Homo sapiens, UniProt P00734); experiment: Inhibition of thrombin
[1] = Inhibition of trypsin
Coagulation factor X = Coagulation factor X (Homo sapiens, UniProt P00742); experiment: Inhibition of factor 10a
Furin = Furin (Homo sapiens, UniProt P09958); experiment: Inhibition of human recombinant furin by fluorescence plate reader analysis
Sequence of Furin (P09958 whole entry): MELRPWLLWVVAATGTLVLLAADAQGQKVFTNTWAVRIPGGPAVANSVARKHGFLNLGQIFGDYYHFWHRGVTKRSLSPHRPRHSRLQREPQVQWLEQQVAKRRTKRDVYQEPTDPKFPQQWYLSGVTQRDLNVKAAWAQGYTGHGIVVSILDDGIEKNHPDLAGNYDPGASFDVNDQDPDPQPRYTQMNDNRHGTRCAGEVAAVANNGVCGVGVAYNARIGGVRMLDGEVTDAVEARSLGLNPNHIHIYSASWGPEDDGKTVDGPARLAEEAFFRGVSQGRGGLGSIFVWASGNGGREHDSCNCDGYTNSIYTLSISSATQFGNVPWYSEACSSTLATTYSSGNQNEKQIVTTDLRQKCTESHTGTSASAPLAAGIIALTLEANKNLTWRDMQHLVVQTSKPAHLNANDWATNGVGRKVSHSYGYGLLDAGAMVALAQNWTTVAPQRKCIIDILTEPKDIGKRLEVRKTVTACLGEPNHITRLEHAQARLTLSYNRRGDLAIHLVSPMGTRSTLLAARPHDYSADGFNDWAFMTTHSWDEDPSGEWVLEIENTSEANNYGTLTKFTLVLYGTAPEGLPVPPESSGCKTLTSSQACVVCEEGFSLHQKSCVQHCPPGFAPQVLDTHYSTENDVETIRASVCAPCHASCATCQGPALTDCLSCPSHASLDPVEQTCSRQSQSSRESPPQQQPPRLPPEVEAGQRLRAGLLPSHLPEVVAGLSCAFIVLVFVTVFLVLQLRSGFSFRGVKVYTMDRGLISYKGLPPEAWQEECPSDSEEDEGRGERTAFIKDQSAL
Method in brief: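 Recombinant human furin, 0.95 nM, with fluorogenic pyroGlu-Arg-Thr-Lys-Arg-AMC at 5, 20 and 50 substrate concentrations, in 100 mM HEPES pH 7.0 with 0.2% Triton X-100, 2 mM CaCl2, 0.02% sodium azide, 1 mg/mL BSA; room temperature. AMC release read by fluorescence (ex 380, em 460 nm); Ki obtained by Dixon plot.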

[2] = molecular target: T1, Subtilisin Carlsberg (Bacillus licheniformis) (UniProt P00780); experiment: Inhibition of Bacillus licheniformis subtilisin at 100 uM relative to control
T1 sequence (whole entry): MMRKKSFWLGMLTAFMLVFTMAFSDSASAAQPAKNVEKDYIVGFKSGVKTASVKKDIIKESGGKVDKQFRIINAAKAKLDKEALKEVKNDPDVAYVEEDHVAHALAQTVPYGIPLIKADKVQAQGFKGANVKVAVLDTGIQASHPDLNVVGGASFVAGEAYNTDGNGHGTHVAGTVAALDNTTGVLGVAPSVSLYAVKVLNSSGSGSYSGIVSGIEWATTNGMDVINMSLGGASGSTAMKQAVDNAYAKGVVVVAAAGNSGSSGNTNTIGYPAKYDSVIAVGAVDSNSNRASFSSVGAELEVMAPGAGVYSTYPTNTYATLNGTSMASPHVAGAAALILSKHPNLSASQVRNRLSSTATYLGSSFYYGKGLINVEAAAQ

Sequence of Coagulation factor X (P00742 41-179 limits assumed): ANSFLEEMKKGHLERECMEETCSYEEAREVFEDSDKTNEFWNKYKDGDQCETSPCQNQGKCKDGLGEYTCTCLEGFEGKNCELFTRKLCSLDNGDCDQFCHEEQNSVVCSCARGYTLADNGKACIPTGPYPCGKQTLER
Sequence of Coagulation factor X (P00742 235-488 limits assumed): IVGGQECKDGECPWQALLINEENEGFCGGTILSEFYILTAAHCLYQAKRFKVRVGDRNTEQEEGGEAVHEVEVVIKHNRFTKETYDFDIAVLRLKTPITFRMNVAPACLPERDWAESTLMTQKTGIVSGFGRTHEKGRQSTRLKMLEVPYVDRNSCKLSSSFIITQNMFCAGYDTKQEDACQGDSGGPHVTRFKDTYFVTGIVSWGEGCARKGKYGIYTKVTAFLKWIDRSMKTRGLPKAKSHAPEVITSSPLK
Sequence of Plasminogen (P00747 97-580 limits assumed): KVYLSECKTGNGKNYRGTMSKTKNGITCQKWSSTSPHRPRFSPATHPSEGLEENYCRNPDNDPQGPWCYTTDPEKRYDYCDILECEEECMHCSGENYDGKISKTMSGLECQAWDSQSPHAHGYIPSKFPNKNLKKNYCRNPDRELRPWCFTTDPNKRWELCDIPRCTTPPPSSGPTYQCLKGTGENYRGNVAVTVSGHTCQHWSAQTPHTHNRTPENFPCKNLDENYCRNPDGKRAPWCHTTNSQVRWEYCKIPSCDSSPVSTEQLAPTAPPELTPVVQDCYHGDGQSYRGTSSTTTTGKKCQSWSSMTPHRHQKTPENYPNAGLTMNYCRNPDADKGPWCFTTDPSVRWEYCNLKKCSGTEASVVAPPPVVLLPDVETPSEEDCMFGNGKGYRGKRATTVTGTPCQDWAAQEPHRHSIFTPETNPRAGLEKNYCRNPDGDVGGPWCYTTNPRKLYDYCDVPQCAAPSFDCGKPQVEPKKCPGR
Sequence of Plasminogen (P00747 581-810 limits assumed): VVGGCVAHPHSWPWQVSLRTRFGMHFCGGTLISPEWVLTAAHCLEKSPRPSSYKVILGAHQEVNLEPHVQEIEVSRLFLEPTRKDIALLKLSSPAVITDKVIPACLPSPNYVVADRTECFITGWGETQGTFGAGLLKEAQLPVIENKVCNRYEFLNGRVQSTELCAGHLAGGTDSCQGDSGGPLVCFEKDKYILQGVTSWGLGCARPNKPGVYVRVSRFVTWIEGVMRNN

Compound | Ki (Plasminogen) | Ki (Prothrombin) | Ki [1] | Ki (Coagulation factor X) | Ki (Furin) | inhibition [2]
C/C(=N\NC(=N)N)c1cc(NS(=O)(=O)c2ccccc2)cc(/C(C)=N/NC(=N)N)c1 | 400 µM | 32 µM | 59 µM | 80 µM | 1.55 µM | –
N=C(N)N/N=C/c1cccc(/C=N/NC(=N)N)c1 | – | – | – | – | 11.5 µM | 4.4%
C/C(=N\NC(=N)N)c1ccc(Oc2ccc(/C(C)=N/NC(=N)N)cc2)cc1 | – | – | – | – | 44 µM | –
NC(N)=NNC(=O)c1ccc(C(=O)NN=C(N)N)cc1 | – | 1000 µM | – | – | 173 µM | –
N=C(N)NNC(=O)c1ccccc1 | – | – | – | – | 376 µM | –
N=C(N)NNC(=O)c1cccc(C(=O)NNC(=N)N)c1 | – | – | – | – | 27.9 µM | –
C/C(=N\NC(=N)N)c1cccc(/C(C)=N/NC(=N)N)c1 | – | – | – | – | 4.78 µM | 0%
C/C(=N\NC(=N)N)c1ccc(/C(C)=N/NC(=N)N)cc1 | – | 786 µM | – | – | 1.84 µM | 7.9%
N=C(N)N/N=C1\C/C(=N\NC(=N)N)c2ccccc21 | – | – | – | – | 17.3 µM | –
N=C(N)N/N=C/c1ccc(/C=N/NC(=N)N)cc1 | – | 68 µM | – | – | 1.47 µM | 0%
N=C(N)N/N=C/c1ccccc1 | – | – | – | – | > 500 µM | –
C/C(=N\NC(=N)N)c1ccccc1 | – | – | – | – | 273 µM | –

More lines, now with the values ahead:

Ki (Plasminogen) | Ki (Prothrombin) | Ki [1] | Ki (Coagulation factor X) | Ki (Furin) | inhibition [2] | Compound
1000 µM | 1000 µM | 110 µM | 1000 µM | 1.42 µM | – | C/C(=N\NC(=N)N)c1cc(NC(=O)CCCCCNC(=N)N)cc(/C(C)=N/NC(=N)N)c1
– | – | – | – | 1.13 µM | 7.7% | C/C(=N/NC(=N)N)c1cc(NC(=O)CC(=O)Nc2cc(/C(C)=N/NC(=N)N)cc(/C(C)=N/NC(=N)N)c2)cc(/C(C)=N/NC(=N)N)c1
– | – | – | – | 5.61 µM | – | C/C(=N/NC(=N)N)c1cc(NC(=O)COc2ccccc2)cc(/C(C)=N/NC(=N)N)c1
110 µM | 1000 µM | 12 µM | 1000 µM | 1.2 µM | – | C/C(=N\NC(=N)N)c1cc(NC(=O)CCCN)cc(/C(C)=N/NC(=N)N)c1
1000 µM | 800 µM | 2.8 µM | 16 µM | 0.46 µM | 7.9% | C/C(=N\NC(=N)N)c1cc(NC(=O)CCCNC(=N)N)cc(/C(C)=N/NC(=N)N)c1
1000 µM | 1000 µM | 68 µM | 1000 µM | 1.13 µM | – | C/C(=N\NC(=N)N)c1cc(NC(=O)[C@H](N)CCCNC(=N)N)cc(/C(C)=N/NC(=N)N)c1
1000 µM | 1000 µM | 23 µM | 1000 µM | 1.04 µM | – | C/C(=N\NC(=N)N)c1cc(NC(=O)CCCCNC(=N)N)cc(/C(C)=N/NC(=N)N)c1
– | 0.86 µM | – | – | 0.58 µM | – | C/C(=N/NC(=N)N)c1cc(OCC(=O)Nc2cc(/C(C)=N\NC(=N)N)cc(/C(C)=N/NC(=N)N)c2)cc(/C(C)=N\NC(=N)N)c1
– | – | – | – | 1.94 µM | – | C/C(=N/NC(=N)N)c1cc(NC(=O)COc2ccc(/C(C)=N/NC(=N)N)cc2)cc(/C(C)=N/NC(=N)N)c1
– | – | – | – | 1.35 µM | – | C/C(=N/NC(=N)N)c1cc(OCC(=O)Nc2ccccc2)cc(/C(C)=N\NC(=N)N)c1
– | – | – | – | 1.46 µM | – | C/C(=N/NC(=N)N)c1cccc(OCC(=O)Nc2cc(/C(C)=N\NC(=N)N)cc(/C(C)=N/NC(=N)N)c2)c1
– | – | – | – | 1.82 µM | – | C/C(=N\NC(=N)N)c1cc(N)cc(/C(C)=N/NC(=N)N)c1
